From BindingDB's records for doi:10.1021/acs.jmedchem.0c00522 (Leiden University & Oncode Institute, 2020)

Tests used:
[1] = molecular target: T1, Phospholipase A and acyltransferase 2 (Homo sapiens, UniProt Q9NWW9); assay: Inhibition of full-length C-terminal FLAG-tagged human PLAAT2 expressed in HEK293T cell lysate preincubated for 30 mins followed by MB064 addition and measured after 20 mins by SDS-PAGE based ABPP analysis
T1 sequence (Q9NWW9 whole entry): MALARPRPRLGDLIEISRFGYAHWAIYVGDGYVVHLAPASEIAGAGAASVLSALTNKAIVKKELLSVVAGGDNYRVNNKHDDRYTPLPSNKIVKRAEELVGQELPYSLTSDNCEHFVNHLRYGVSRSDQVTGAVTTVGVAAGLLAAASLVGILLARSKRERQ
Procedure, shortened: (§1)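 Dose–response competitive ABPP on cytosol only, from HEK293T overexpressing FLAG-tagged PLAAT. Inhibitor 30 min rt, then MB064 20 min rt. PLAAT2 0.25 μg/μL with 250 nM probe; PLAAT3 0.5 μg/μL with 250 nM; PLAAT4 and PLAAT5 1 μg/μL with 500 nM. Fluorescence normalized to Coomassie. IC50 from curves, reported as pIC50 ± SEM, n = 3.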

[2] = molecular target: T2, Phospholipase A and acyltransferase 5 (Homo sapiens, UniProt Q96KN8); assay: Inhibition of full-length C-terminal FLAG-tagged human PLAAT5 expressed in HEK293T cell lysate preincubated for 30 mins followed by MB064 addition and measured after 20 mins by SDS-PAGE based ABPP analysis; procedure, shortened: as §1
T2 sequence (Q96KN8 whole entry): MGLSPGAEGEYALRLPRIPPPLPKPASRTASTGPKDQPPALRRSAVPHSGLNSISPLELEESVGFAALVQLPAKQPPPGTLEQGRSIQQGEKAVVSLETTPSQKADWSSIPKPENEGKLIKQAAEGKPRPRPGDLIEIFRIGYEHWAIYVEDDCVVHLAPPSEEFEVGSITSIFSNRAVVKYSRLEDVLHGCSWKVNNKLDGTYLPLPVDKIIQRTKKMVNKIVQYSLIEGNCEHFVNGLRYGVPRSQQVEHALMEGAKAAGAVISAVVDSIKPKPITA

| IC50 [1] [nM] | IC50 [2] [nM] | Compound |
| --- | --- | --- |
| 631 | 398 | O=C(CCc1ccc(Cl)cc1)C(=O)NCCc1ccccc1 |
| 158 |  | O=C(CCCc1ccccc1)C(=O)NCCc1ccc(Oc2ccc(C(F)(F)F)cn2)cc1 |
